Data from ChEMBL document CHEMBL4017520, “Discovery, Structure-Activity Relationship, and Antiparkinsonian Effect of a Potent and Brain-Penetrant Chemical Series of Positive Allosteric Modulators of Metabotropic Glutamate Receptor 4” (J Med Chem, 2017).
Values after ≈ are worked out from the molar mass of the structure shown. Blank lines part the entries; values can stand above or below the molecule they belong to. Active and inactive are the calls of the source. The rule behind the calls is not given here.

What was measured:
[1] = Drug uptake in Sprague-Dawley rat brain at 10 mg/kg, po after 90 mins post dose administered as single dose by LC-MS/MS analysis; format: ADME, organism-based; conditions: read-out: Drug uptake
Summary of the method: (§1)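 Rats given a single oral dose of 10 mg/kg. Brain concentrations were measured at 30, 60 and 90 min postdose, and brain AUC0–inf was determined. Values are the mean of three rats. Lower limit of quantification was 1 ng/mL.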

[2] = Drug uptake in Sprague-Dawley rat brain at 10 mg/kg, po after 60 mins post dose administered as single dose by LC-MS/MS analysis; format: ADME, organism-based; conditions: read-out: Drug uptake; summary of the method: as §1
[3] = biological target: T1, Metabotropic glutamate receptor 4 (Homo sapiens, UniProt Q14833); experiment: Positive allosteric modulation of recombinant human mGlu4 receptor expressed in HEK293 cells co-expressing Gi/Gq assessed as increase in glutamate-induced calcium flux preincubated for 10 mins followed by glutamate addition measured for 3 mins by Fluo4-AM dye based fluorescence assay; format: functional, cell-based; conditions: read-out: EC50
T1 sequence (Q14833 whole entry): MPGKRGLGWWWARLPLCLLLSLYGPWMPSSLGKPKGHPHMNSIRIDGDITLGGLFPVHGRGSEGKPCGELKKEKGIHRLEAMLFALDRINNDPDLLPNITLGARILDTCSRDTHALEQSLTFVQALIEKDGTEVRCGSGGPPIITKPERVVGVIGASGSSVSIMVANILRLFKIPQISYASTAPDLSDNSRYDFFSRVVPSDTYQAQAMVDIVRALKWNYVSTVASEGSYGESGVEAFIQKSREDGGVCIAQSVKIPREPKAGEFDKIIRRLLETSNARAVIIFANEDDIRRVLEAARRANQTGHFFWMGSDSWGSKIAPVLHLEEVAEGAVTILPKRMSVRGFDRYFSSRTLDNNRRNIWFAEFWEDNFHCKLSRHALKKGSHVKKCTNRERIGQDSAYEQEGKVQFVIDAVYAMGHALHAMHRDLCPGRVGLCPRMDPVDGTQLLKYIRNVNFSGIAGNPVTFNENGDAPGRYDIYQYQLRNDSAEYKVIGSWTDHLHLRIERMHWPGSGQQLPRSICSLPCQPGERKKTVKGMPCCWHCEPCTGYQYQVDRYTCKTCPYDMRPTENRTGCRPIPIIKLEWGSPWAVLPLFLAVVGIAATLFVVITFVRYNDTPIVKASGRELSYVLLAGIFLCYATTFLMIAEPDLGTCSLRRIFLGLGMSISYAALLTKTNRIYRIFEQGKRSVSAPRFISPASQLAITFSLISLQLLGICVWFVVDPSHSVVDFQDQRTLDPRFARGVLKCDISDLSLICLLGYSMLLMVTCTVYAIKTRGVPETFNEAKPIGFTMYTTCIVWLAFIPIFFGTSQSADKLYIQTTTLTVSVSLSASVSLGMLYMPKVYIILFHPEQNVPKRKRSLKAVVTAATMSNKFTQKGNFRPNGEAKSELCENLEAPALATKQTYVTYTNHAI

[4] = Drug uptake in Sprague-Dawley rat brain at 10 mg/kg, po after 30 mins post dose administered as single dose by LC-MS/MS analysis; format: ADME, organism-based; conditions: read-out: Drug uptake
Summary of the method: (§2)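 Rats given a single oral dose of 10 mg/kg. The first plasma sample was taken at 15 min, and sampling continued to 24 h postdose. Brain was sampled at 30 min. Values are the mean (±SEM) of 3 rats.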

[5] = biological target: Metabotropic glutamate receptor 1 (Homo sapiens) (UniProt Q13255); experiment: Negative allosteric modulation of human mGlu1 receptor expressed in HEK293 cells co-expressing Gi/Gq assessed as reduction in EC20/EC80 glutamate-induced intracellular calcium level preincubated for 10 mins followed by glutamate addition measured for 3 mins by Fluo4-AM dye based fluorescence assay; format: functional, cell-based
Chain of Metabotropic glutamate receptor 1 (Homo sapiens) (Q13255 19-1194 limits assumed): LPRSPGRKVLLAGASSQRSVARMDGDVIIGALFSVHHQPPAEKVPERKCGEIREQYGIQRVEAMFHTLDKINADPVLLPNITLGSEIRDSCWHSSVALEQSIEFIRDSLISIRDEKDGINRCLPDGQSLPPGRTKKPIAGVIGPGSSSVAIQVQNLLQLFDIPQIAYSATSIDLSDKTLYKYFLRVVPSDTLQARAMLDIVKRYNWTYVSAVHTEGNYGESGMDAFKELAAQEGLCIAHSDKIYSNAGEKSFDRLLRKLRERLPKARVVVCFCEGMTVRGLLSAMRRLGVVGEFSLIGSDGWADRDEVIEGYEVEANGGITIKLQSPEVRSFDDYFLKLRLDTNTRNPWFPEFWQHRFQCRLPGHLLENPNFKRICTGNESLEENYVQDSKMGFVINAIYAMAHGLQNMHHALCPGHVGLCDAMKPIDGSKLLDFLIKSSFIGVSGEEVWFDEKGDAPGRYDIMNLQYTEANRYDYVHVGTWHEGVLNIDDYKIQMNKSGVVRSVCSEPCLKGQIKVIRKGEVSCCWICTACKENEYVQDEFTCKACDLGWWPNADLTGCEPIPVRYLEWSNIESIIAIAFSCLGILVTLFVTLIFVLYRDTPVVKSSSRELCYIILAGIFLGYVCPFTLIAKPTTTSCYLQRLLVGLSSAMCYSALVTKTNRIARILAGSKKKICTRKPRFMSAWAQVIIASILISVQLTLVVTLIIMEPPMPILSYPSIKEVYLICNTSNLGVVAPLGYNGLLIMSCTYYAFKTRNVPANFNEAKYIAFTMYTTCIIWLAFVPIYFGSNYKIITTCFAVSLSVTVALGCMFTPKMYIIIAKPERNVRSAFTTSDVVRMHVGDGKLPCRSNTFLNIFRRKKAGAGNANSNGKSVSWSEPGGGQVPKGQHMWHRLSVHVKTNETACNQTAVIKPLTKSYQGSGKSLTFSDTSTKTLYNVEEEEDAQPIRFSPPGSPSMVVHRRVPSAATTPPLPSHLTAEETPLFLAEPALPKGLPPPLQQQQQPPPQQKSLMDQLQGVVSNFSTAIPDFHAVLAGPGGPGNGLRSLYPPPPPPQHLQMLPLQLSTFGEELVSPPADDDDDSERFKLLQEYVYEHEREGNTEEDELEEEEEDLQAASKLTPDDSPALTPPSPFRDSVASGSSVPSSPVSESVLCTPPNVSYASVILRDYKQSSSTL
Summary of the method: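 HEK-293 cells transiently expressing human mGluR1 with a Gα15, Gqi9 or GqTOP G protein for calcium read-out; Fluo4-AM loaded. Compound added 10 min, then EC80 glutamate, fluorescence recorded 3 min; concentration–response over 20 concentrations, duplicate, three independent experiments.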

[6] = biological target: T1, Metabotropic glutamate receptor 4; experiment: Positive allosteric modulation of recombinant human mGlu4 receptor expressed in HEK293 cells co-expressing chimeric G protein assessed as increase in glutamate-induced calcium flux after 10 mins by Fluo4-AM dye based fluorescence assay; format: functional, cell-based
Rattus norvegicus [7] = species on record: Rattus norvegicus; experiment: Activity at kainate glutamate receptor in rat cerebral cortex at 10 uM
Summary of the method: (§3)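 Inhibition of orthosteric ligand binding to NMDA, AMPA and kainate receptors on rat cerebral cortex membranes, tested up to 10 μM.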

[8] = Ratio of drug level in Sprague-Dawley rat brain to plasma at 25 mg/kg, po administered as single dose by LC-MS/MS analysis; format: ADME, organism-based; conditions: read-out: BPR
Summary of the method: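 Sprague−Dawley rats dosed orally at 25 mg/kg in water; plasma and brain concentrations followed over time to derive brain/plasma ratio.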

Rattus norvegicus [9] = species on record: Rattus norvegicus; experiment: Activity at AMPA glutamate receptor in rat cerebral cortex at 10 uM; summary of the method: as §3
Rattus norvegicus [10] = species on record: Rattus norvegicus; experiment: Activity at NMDA glutamate receptor in rat cerebral cortex at 10 uM; summary of the method: as §3
[11] = Activity at COMT (unknown origin) up to 10 uM; format: ADME; conditions: human
Homo sapiens [12] = species on record: Homo sapiens; experiment: Selectivity ratio of compound effect for positive allosteric modulation of recombinant human mGlu4 receptor to compound effect for activity at human mGlu6 receptor
[13] = biological target: Metabotropic glutamate receptor 4 (Rattus norvegicus, UniProt P31423); experiment: Positive allosteric modulation of rat mGlu4 receptor expressed in HEK293 cells co-expressing Gi/Gq assessed as increase in glutamate-induced calcium flux preincubated for 10 mins followed by glutamate addition measured for 3 mins by Fluo4-AM dye based fluorescence assay; format: functional, cell-based
Chain of Metabotropic glutamate receptor 4 (Rattus norvegicus, UniProt P31423) (P31423 whole entry): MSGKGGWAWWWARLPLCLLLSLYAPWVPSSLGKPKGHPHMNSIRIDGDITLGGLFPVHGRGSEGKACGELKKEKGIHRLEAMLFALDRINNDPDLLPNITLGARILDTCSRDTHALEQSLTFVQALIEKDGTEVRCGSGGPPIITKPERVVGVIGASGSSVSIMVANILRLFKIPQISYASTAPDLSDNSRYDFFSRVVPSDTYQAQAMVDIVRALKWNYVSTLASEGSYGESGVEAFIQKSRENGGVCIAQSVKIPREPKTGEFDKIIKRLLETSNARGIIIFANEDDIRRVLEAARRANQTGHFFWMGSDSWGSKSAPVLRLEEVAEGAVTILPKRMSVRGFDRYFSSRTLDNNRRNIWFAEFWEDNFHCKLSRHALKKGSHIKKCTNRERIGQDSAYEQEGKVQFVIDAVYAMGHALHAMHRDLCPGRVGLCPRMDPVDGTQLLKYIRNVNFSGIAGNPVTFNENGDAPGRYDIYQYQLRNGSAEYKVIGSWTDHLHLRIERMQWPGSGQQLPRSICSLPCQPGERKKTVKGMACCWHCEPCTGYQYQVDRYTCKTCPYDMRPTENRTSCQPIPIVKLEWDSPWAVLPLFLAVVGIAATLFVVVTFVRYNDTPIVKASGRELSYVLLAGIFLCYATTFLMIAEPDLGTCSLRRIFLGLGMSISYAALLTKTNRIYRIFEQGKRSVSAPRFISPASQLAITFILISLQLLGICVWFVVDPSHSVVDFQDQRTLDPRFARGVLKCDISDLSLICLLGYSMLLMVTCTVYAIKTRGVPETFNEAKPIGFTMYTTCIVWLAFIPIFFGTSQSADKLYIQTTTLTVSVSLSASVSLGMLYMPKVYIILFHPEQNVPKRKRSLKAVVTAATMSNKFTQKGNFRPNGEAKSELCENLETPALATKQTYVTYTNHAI

Homo sapiens [14] = species on record: Homo sapiens; experiment: Selectivity ratio of compound effect for positive allosteric modulation of recombinant human mGlu4 receptor to compound effect for agonist activity at human mGlu8 receptor
[15] = biological target: T1, Metabotropic glutamate receptor 4; experiment: Positive allosteric modulation of recombinant human mGlu4 receptor expressed in HEK293 cells co-expressing chimeric Gi/Gq protein assessed as fold shift of glutamate potency at 3 uM after 10 mins by Fluo4-AM dye based fluorescence assay relative to control
Brain = experiment: AUC (0 to infinity) in Sprague-Dawley rat brain at 10 mg/kg, po administered as single dose by LC-MS/MS analysis; format: ADME, organism-based; set-up: dose 10 mg/kg, time infinity, route oral; conditions: in vivo; summary of the method: as §1
[16] = AUC (0 to infinity) in Sprague-Dawley rat at 1 mg/kg, iv administered as single dose by LC-MS/MS analysis; format: ADME, organism-based; set-up: dose 1 mg/kg, route intravenous, time infinity; conditions: in vivo
[17] = biological target: Amine oxidase [flavin-containing] B (Homo sapiens, UniProt P27338); experiment: Activity at MAO-B (unknown origin) up to 10 uM; format: ADME
Chain of Amine oxidase [flavin-containing] B (P27338 whole entry): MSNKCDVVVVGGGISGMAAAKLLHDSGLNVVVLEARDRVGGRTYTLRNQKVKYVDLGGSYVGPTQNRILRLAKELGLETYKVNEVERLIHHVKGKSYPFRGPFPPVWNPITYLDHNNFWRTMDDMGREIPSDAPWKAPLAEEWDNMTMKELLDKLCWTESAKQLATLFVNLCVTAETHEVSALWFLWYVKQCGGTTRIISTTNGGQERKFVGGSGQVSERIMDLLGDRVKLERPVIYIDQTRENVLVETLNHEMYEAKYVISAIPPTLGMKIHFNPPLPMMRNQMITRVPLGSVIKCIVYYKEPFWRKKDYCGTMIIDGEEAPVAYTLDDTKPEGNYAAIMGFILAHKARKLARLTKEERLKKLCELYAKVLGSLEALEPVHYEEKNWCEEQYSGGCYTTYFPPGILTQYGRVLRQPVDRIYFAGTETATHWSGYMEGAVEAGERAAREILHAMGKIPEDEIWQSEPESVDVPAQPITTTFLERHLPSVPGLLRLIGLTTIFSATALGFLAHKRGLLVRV

[18] = Cmax in Sprague-Dawley rat plasma at 10 mg/kg, po administered as single dose by LC-MS/MS analysis; format: ADME, organism-based; set-up: dose 10 mg/kg, route oral; summary of the method: as §2
[19] = Cmax in Sprague-Dawley rat at 1 mg/kg, iv administered as single dose by LC-MS/MS analysis; format: ADME, organism-based; set-up: dose 1 mg/kg, route intravenous; conditions: in vivo
[20] = biological target: T1, Metabotropic glutamate receptor 4; experiment: Positive allosteric modulation of recombinant human mGlu4 receptor expressed in HEK293 cells co-expressing chimeric G protein assessed as increase in EC20 glutamate-induced […]; format: functional, cell-based
[21] = Plasma clearance in Sprague-Dawley rat at 1 mg/kg, iv administered as single dose by LC-MS/MS analysis; format: ADME, organism-based
Summary of the method: (§4)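 Single iv dose, 1 mg/kg in rat or 2 mg/kg in mouse; plasma PK parameters derived; brain/plasma ratio taken at 1 h postdose (rat) or 30 min postdose (mouse). Mean of 3 rats; 2 mice for mouse Cmax and brain/plasma.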

[22] = Volume of distribution in Sprague-Dawley rat at 1 mg/kg, iv administered as single dose by LC-MS/MS analysis; format: ADME, organism-based; conditions: in vivo
Summary of the method: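 Single intravenous dose: rats 1 mg/kg, mice 2 mg/kg. Plasma concentration–time data yielded Cmax, t1/2, AUC0−∞, plasma clearance and volume of distribution. Values are mean ±SEM of 3 animals.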

[23] = Ratio of drug level in Sprague-Dawley rat brain to plasma at 1 mg/kg, iv after 1 hr post dose administered as single dose by LC-MS/MS analysis; format: ADME, organism-based; conditions: read-out: BPR; summary of the method: as §4
[24] = AUC (0 to infinity) in Sprague-Dawley rat plasma at 10 mg/kg, po administered as single dose by LC-MS/MS analysis; format: ADME, organism-based; set-up: dose 10 mg/kg, time infinity, route oral; summary of the method: as §2
[25] = biological target: Amine oxidase [flavin-containing] A (Homo sapiens, UniProt P21397); experiment: Activity at MAO-A (unknown origin) up to 10 uM; format: ADME
Chain of Amine oxidase [flavin-containing] A (P21397 whole entry): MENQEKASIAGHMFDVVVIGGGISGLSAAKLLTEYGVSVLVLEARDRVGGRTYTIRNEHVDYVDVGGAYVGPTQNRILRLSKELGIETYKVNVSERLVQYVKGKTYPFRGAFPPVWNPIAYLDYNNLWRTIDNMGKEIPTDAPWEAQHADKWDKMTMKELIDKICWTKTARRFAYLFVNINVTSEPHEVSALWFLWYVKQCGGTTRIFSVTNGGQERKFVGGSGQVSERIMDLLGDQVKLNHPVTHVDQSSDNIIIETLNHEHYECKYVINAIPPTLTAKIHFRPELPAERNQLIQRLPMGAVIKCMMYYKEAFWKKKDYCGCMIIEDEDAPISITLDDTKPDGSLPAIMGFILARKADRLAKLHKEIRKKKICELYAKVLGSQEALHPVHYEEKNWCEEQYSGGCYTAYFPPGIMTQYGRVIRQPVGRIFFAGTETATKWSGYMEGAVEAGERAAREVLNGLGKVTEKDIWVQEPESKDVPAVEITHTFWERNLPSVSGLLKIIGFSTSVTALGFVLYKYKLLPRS

[26] = Half life in Sprague-Dawley rat at 1 mg/kg, iv administered as single dose by LC-MS/MS analysis; format: ADME, organism-based; conditions: in vivo; summary of the method: as §4
[27] = Ratio of AUC (0 to infinity) in Sprague-Dawley rat brain to plasma at 10 mg/kg, po administered as single dose by LC-MS/MS analysis; format: ADME, organism-based; conditions: read-out: Ratio AUC
[28] = Tmax in Sprague-Dawley rat plasma at 10 mg/kg, po administered as single dose by LC-MS/MS analysis; format: ADME, organism-based
Summary of the method: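 Single-dose plasma PK after ip (10 or 30 mg/kg) or oral (10 mg/kg) dosing in rats, and oral 10 mg/kg dosing in mice. […] Values are mean ±SEM of 3 rats or 2 mice.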

Homo sapiens [29] = species on record: Homo sapiens; experiment: Selectivity ratio of compound effect for positive allosteric modulation of recombinant human mGlu4 receptor to compound effect for agonist activity at human mGlu7 receptor
[30] = biological target: T1, Metabotropic glutamate receptor 4; experiment: Positive allosteric modulation of recombinant human mGlu4 receptor expressed in HEK293 cells co-expressing chimeric Gi/Gq assessed as increase in EC20 glutamate-induced calcium flux at 15 uM preincubated for 10 mins followed by glutamate addition measured for 3 mins by Fluo4-AM dye based fluorescence assay relative to control; format: functional, cell-based
[31] = Thermodynamic solubility of the compound in water; format: physicochemical; conditions: read-out: Therm_solubility
Summary of the method: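 Thermodynamic solubility measured in milli-Q water.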

Compound: O/N=c1\cc(-c2cc3sccc3cn2)oc2ccc(OCCN3CCOCC3)cc12
concentration at 1.5 h [1]: 281 ng/g
concentration at 1 h [2]: 521 ng/g
EC50 [3]: 35 nM
concentration at 0.5 h [4]: 408 ng/g

Compound: O=C(Nc1ccccc1)[C@]12C[C@H]1/C(=N\O)c1ccccc1O2
Activity [5]: Active

Compound: O/N=c1\cc(-c2cc3sccc3cn2)oc2ccc(CCCN3CCOCC3)cc12 [FOLIGLURAX]
concentration at 1.5 h [1]: 818 ng/g
EC50 [6]: 79 nM
Activity (Rattus norvegicus [7]): inactive
Kp [8]: ≤ 13.5
Activity (Rattus norvegicus [9]): inactive
Activity (Rattus norvegicus [10]): inactive
Activity [11]: Not Active
Selectivity ratio (Homo sapiens [12]): 15
EC50 [13]: 47 nM
Selectivity ratio (Homo sapiens [14]): 50
fold change (FC) [15]: 10
concentration at 1 h [2]: 785 ng/g
EC50 [3]: 79 nM
AUC (Brain): 2713 ng·h/g
AUC(0-inf) [16]: 163 ng·h/mL
concentration at 0.5 h [4]: 458 ng/g
Activity [17]: Not Active
Cmax [18]: 94 ng/mL
Cmax [19]: 325 ng/mL
Emax [20]: 70%
clearance [21]: 104 mL/min/kg
Vd [22]: 8.02 L/kg
Kp at 1 h [23]: 8.4
AUC(0-inf) [24]: 432 ng·h/mL
Activity [25]: Not Active
half-life [26]: 0.9 h
Kp [27]: 6.6
Tmax [28]: 1.17 h
Selectivity ratio (Homo sapiens [29]): 110
Emax [30]: 32%

Compound: O/N=c1\cc(-c2cc3sccc3cn2)oc2ccc(OCCN3CCC(F)(F)CC3)cc12
concentration at 1.5 h [1]: 194 ng/g
concentration at 1 h [2]: 207 ng/g
EC50 [3]: 90 nM
concentration at 0.5 h [4]: 239 ng/g

Compound: O/N=c1\cc(-c2cc3cccn3cn2)oc2ccccc12
EC50 [3]: 110 nM
solubility thermodynamic [31]: 0.2 µM (≈ 0.0555 µg/mL)

Compound: CN(C)C(=O)N1CC(Oc2ccc3oc(-c4cc5cccn5cn4)c/c(=N\O)c3c2)C1
concentration at 1 h [2]: 8.8 ng/g
EC50 [3]: 35 nM
concentration at 0.5 h [4]: 25.5 ng/g

The next lines start with the values.

concentration at 1 h [2]: 26.7 ng/g
EC50 [3]: 4 nM
concentration at 0.5 h [4]: 33.4 ng/g
Compound: O/N=c1\cc(-c2cc3sccc3cn2)oc2ccc(OC3CN(c4cccnc4)C3)cc12

concentration at 1 h [2]: < 1 ng/g
EC50 [3]: 4 nM
concentration at 0.5 h [4]: 7.4 ng/g
Compound: Cc1ncccc1N1CCC(Cc2ccc3oc(-c4cc5sccc5cn4)c/c(=N\O)c3c2)CC1

concentration at 1 h [2]: 9.5 ng/g
EC50 [3]: 17 nM
concentration at 0.5 h [4]: 20 ng/g
Compound: O/N=c1\cc(-c2cc3sccc3cn2)oc2ccc(O[C@@H]3CCN(c4ccncn4)C3)cc12
